Assay outcomes as filed in PubChem.
Sampled rows, rich in hits. Any-hit rate of the full collection: about 2.3%.
TbHK1 inh: T. brucei hexokinase 1 inhibition. recombinant TbHK1, G6PDH-coupled NADH A340. inhibition, % at 10 µM. actives 0.11% (n = 220,000);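 active means inhibition of 50% or more in the single-dose primary screen; inactive means inhibition below 50%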
NPY-Y2 antag: blocks the human neuropeptide Y Y2 receptor; P49146; NPY-Y2 expressing cells, antagonist mode; inhibition, % at 2.7 µM; actives 0.99% (n = 140,000); in the data active means inhibition above about 17%;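 further: 0% = vehicle with agonist challenge and 100% = reference antagonist with challenge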
Target sequence (P49146 whole entry, looked up): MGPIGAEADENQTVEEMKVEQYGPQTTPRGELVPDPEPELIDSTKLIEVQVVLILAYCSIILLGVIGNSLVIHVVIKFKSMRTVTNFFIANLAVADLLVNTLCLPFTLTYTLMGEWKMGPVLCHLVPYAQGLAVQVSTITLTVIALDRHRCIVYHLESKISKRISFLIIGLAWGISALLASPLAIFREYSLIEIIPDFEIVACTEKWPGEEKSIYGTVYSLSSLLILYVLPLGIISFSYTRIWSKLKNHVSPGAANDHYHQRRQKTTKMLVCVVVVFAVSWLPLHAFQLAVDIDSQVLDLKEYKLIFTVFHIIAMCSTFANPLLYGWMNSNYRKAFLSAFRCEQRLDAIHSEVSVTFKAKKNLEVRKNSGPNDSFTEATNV
NPY-Y1 antag: NPY-Y1 (human) receptor antagonism | inhibition, % at 3.6 µM | AID 1040 | actives 1% (n = 200,000) | P25929 | HEK293-CNG Y1 cells, membrane potential fluorescence; NPY at EC95, then isoproterenol;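 active means inhibition above the campaign mean inhibition of all tested compounds plus 3 SD, cut at about 20% in these data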;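 further: 0% = DMSO wells given NPY plus isoproterenol and 100% = isoproterenol alone without NPY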
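System: HEK293 cells with Y1 receptor plus CNG channel / Probe or stimulus: NPY 25 nM then isoproterenol 1 µM plus Ro 20-1724 25 µM / Compound: one concentration, 3.6 µM, in 0.4% DMSO / Schedule: compound incubation 1 h at room temperature, readout 45 min post-stimulation / Measured by: membrane potential fluorescence / Read-out: % inhibition of NPY effect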
Calpain2 inh: blocks pig calpain II enzyme activity; purified calpain II, fluorogenic peptide substrate, 30 min; inhibition, % at 16 µM; actives 0.37% (n = 220,000); AID 1236;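 active means inhibition above about 50%, limit read from the data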
NPY-Y2 PAM-ag: potentiates or activates human NPY-Y2 receptor | activation, % at 3.6 µM | actives 0.45% (n = 220,000) | AID 1359 | P49146 | cells expressing NPY-Y2, potentiator/agonist read-out; in the data active means activation above about 27%;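 further: cells stimulated with NPY near EC25 plus isoproterenol at EC100; 0% = vehicle plus submaximal agonist and 100% = vehicle plus saturating agonist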
NPY1 pot ag: potentiates or activates human NPY-Y1 receptor; P25929; NPY-Y1 expressing cells, potentiator/agonist activation; activation, % at 3.6 µM; actives 0.37% (n = 220,000); AID 1304; in the data active means activation above about 33%, passing the limit was not always enough;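 further: cells stimulated with NPY at EC10 then isoproterenol at EC100; 0% = low agonist plus stimulus and 100% = saturating agonist plus stimulus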
Numbers without * were called inactive; i = inactive; . = not tested or not shown.

SMILES	TbHK1 inh	NPY-Y2 antag	NPY-Y1 antag	Calpain2 inh	NPY-Y2 PAM-ag	NPY1 pot ag
C=CCc1ccccc1OCCCCN1CCCC1	4	6	8	-8	17	-8
COCC(=O)Nc1nc2ccccc2s1	0	0	1	-11	64*	108*
CC1=C(C(=O)c2ccccc2)C(c2ccc(N3CCOCC3)cc2)NC(=O)N1 (configuration not stated)	-7	.	-2	-18	1	21
COC(=O)C1=C(Nc2ccc(C)cc2)C=C(C)C(C(=O)OC)C1c1ccc(OC)cc1 (configuration not stated)	12	23*	30*	5	-20	-55
C=CCNc1ccc(N2C(=O)C3CCC(C)CC3C2=O)cc1[N+](=O)[O-] (configuration not stated)	8	.	5	67*	-7	6
Cc1cc(NC(=O)C(=O)NCCN2CCN(S(C)(=O)=O)CC2)ccc1Br	3	.	1	-13	-5	2
Cc1cc(C)nc(NN=C(c2ccccc2)c2ccccc2)n1	-16	1	-1	3	-1	-1
O=C(O)c1ccc(NC2=C(Cl)C(=O)c3ccccc3C2=O)cc1	-6	.	.	58*	-25	-24
C=CCc1c(C)[nH]c2c(OC)cccc2c1=S	3	.	-2	-33	1	-11
COc1cccc(C(=O)N2CCN(C3CCN(Cc4ccccc4)CC3)CC2)c1OC	-8	.	.	2	5	8
Cc1ccc(N=c2c([N+](=O)[O-])nn(-c3ccc4c(c3)OCCO4)n2O)c(Cl)c1	4	.	5	53*	1	7
Cc1ccc(CNS(=O)(=O)NCc2cccs2)cc1	9	.	3	-24	9	15
O=C(Oc1ccc2c(c1)OCO2)C12CC3CC(CC(C3)C1)C2	-4	5	-1	66*	2	6
COc1ccc(C(=O)c2c(C)oc3ccc(O)c(CN4CCOCC4)c23)cc1	-3	3	-2	21	2	-4
COc1cccc(C=NCCNC(=O)c2nonc2N)c1O	-4	-1	3	101*	-6	-5
CCN(Cc1ccccc1)C(c1ccccn1)c1nnnn1C(C)(C)CC (configuration not stated)	2	26*	23*	5	-6	-11
CCN(CC)c1ccc(C(=O)NC(=S)Nc2cc(S(=O)(=O)N3CCOCC3)ccc2-n2cncn2)cc1	-19	1	-4	58*	4	-7
CCOCCCNC(=O)c1ccc(N2CCCC2)c(NS(=O)(=O)c2ccc(C)cc2)c1	-6	.	-9	-4	33*	58*
O=C1N(c2cccc(Cl)c2)C(c2ccc(Cl)cc2)N2CCCN12 (configuration not stated)	0	4	-1	12	5	-4
COc1ccccc1OCCCn1c(=O)oc2ccc(C)cc21	-4	2	9	0	-14	-20
O=C(CN1CCN(c2ccccc2F)CC1)N1N=CCC1c1ccccc1 (configuration not stated)	-5	-1	3	21	-3	12
Cc1ccc(-n2sc3ccccc3c2=O)cc1	66*	2	-3	-10	-5	8
CC(NC(=O)CN1C(=O)NC(Cc2ccccc2)(Cc2ccccc2)C1=O)C12CC3CC(CC(C3)C1)C2 (configuration not stated)	2	161*	130*	-71	-90	-127
CCCC(=O)Nc1cccc(NC(=O)c2cccc([N+](=O)[O-])c2C)c1	35	3	0	13	11	-15
CC1=C(C)CC(C(=O)NNC(=O)c2cccc(Cl)c2)C(C(=O)O)C1 (configuration not stated)	3	6	6	-6	7	-20
SMILES	TbHK1 inh	NPY-Y2 antag	NPY-Y1 antag	Calpain2 inh	NPY-Y2 PAM-ag	NPY1 pot ag
CCCS(=O)(=O)c1cscc1NC(=O)c1c(-c2c(F)cccc2Cl)noc1C	-7	.	.	-9	20	6
Cc1ccc(CN2CCN(Cc3ccc4cc(F)ccc4n3)CC2CCO)o1 (configuration not stated)	-3	.	5	-12	-10	7
Cc1ccc(S(=O)(=O)NC2c3cccc4cccc(c34)C2Sc2nc(C)cc(C)n2)cc1 (configuration not stated)	-3	1	0	-4	-13	-3
O=C1COc2ccc(N3C(=O)c4ccccc4C3=O)cc2N1	-1	.	0	3	2	0
O=C(c1cccc(COc2ccc(Cl)cc2Cl)c1)N1CCN(c2ccccn2)CC1	8	8	10	70*	-34	-63
O=c1/c(=C\c2cccnc2)sc2nc3ccccc3n12	-2	0	-1	-13	4	-2
Cc1c(C(=O)NC(=S)Nc2ccc(N3CCOCC3)cc2)cccc1[N+](=O)[O-]	7	.	-1	32	-14	-3
C/C(N)=C(/C#N)C(=O)CSc1nnc(COc2ccccc2Cl)o1	-5	5	-2	103*	0	2
CN(C)c1ccc(N=Nc2ccccc2C(=O)OCC(=O)NCC2CCCCC2)cc1	39	-5	-13	45	54*	59*
O=C(O)c1cccc(NC(=S)N/N=C/c2ccccc2OCc2cccc(Br)c2)c1	-2	.	1	56*	-6	-1
C#CCOCCOCCOCCNc1nc(N2CCN(C(=O)[C@H](CCC(=O)O)n3cc(C(N)CO)nn3)CC2)nc(N2CCN(C(=O)[C@H](CCC(=O)O)n3cc(C(N)CC(C)C)nn3)CC2)n1 (some centres not stated)	-17	.	.	8	.	.
S=C(Nc1ccccc1Oc1ccccc1)Nc1cccc(Cl)c1Cl	7	0	1	55*	-3	0
O=C(c1ccc(Cl)cc1Cl)N1CCC(c2nc3c(nnn3Cc3ccco3)c(=O)[nH]2)CC1	42	0	2	70*	-5	-16
CCC(C(=O)Nc1cccc(C(=O)O)c1C)c1ccccc1 (configuration not stated)	2	.	0	6	0	1
Cn1cnnc1SCCOc1ccc(Cl)cc1	4	.	1	-21	-14	20
COc1ccc(N2CCN(C(=O)c3c(C)nn(-c4ccccc4)c3C)CC2)cc1	38	0	7	-2	-7	-38
COc1ccc(OC)c(-n2c(-c3cc(-c4ccc(F)cc4)n[nH]3)n[nH]c2=S)c1	1	2	1	-3	2	-23
O=C(NC1CCCC1)C(c1ccsc1)N(Cc1ccccc1)C(=O)Cc1cccs1 (configuration not stated)	0	33*	60*	48	-21	-34
CCCc1nc(SCC(=O)c2ccccc2)c2c(=O)n(C)c(=O)n(C)c2n1	8	9	4	53*	-10	-1
NC(=O)CSc1nnc(-c2cc(-c3ccc(Cl)cc3)nc3ccccc23)o1	-24	.	1	-37	4	2
COc1ccc([N+](=O)[O-])cc1NC(=O)CCCOc1ccccc1	0	13	3	-15	12	-4
S=C(NCc1ccccn1)Nc1ccc(Cl)cc1	3	7	-10	-7	12	-1
O=[N+]([O-])c1ccc(Oc2cccc(F)c2)c2ccncc12	-19	1	-2	51*	13	11
COc1cccc(-c2cc(C(F)(F)F)nc(-n3ccc([N+](=O)[O-])n3)n2)c1	-6	.	21*	-27	6	8
O=C(/C=C/c1ccccc1[N+](=O)[O-])NCCc1ccc(F)cc1	-5	.	0	12	7	12
CCNC(=S)N/N=C/c1cc(C)n(-c2ccc(Cl)cc2)c1C	-23	.	6	-30	-15	-17
